This note sets out measurements from ChEMBL document CHEMBL1122649, “3-Alkyl-2-aryl-3H-naphth[1,2-d]imidazoles, a novel class of nonacidic antiinflammatory agents” (J Med Chem, 1984).

The species entered for assay [1] is Rattus norvegicus. Description: Compound was evaluated for its analgesic activity by Randall-Selitto test in comparison with that of Aspirine. The class given is functional. An outline of the steps: (§1)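 Randall–Selitto pain threshold, measured on the inflamed right hind paw of male Wistar rats (170–200 g), 10 per dose. Edema was induced with 0.1 mL of 20% yeast suspension in saline. Oral dosing in 0.5% methocel (10 mL/kg), highest dose one-fifth of LD50, then scaling down through 100, 50, 20, 10, 5 and 2 mg/kg. Threshold read before dosing, then hourly for 6 h. Potency expressed relative to aspirin = 1.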

The species named for assay [2] is Rattus norvegicus. The assay can be described thus: Compound was evaluated for its antipyretic activity by antipyresis effect in comparison with that of Aspirin. Format: functional. An outline of the steps:
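Male Sprague-Dawley rats (120–150 g), 6 per dose, starved 18 h and kept at 24 °C; rats above 38 °C were excluded. Fever was induced by subcutaneous 1 mL of filtered 5% peptone preincubated 48 h at 37 °C. Oral doses as in the analgesic test (top dose one-fifth of LD50, stepping down). Rectal thermocouple readings from 4 h after injection, then hourly for 4 h. Activity relative to aspirin = 1.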

For assay [3], the system named is Rattus norvegicus. Description: Compound was evaluated for its antiinflammatory activity in the cotton pellet induced granuloma(CPG) in normal rats at the dose 3 mg/kg p.o. The conditions noted are these: po, read-out: Inhibition.
Assay [4] deals with Rattus norvegicus. Description: Compound was evaluated for its antiinflammatory activity by adjuvant-induced polyarthritis test in rats at a dosage of 1 mg/kg administered orally. Format: functional. The conditions noted are these: route oral. The gist of the method:
(§2)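 Female Wistar rats (130–150 g), 8 per dose. Killed Mycobacterium butyricum (0.6 mg in 0.1 mL mineral oil) was injected into the right hind plantar aponeurosis. Oral dosing in 0.5% methocel, once daily, curative scheme from day 14 to day 27. Read-outs: percent change in hind-paw volume versus controls; Newbould 0–4 lesion scores for front paws, tail and ears; plasma inflammation units by nephelometric turbidity before and after 30 min at 56 °C on day 27.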

The subject of assay [5] is Rattus norvegicus. Description: Compound was evaluated for its gastroulcerogenic effect in rats at a peroral dose of 200 mg/kg, P<0.05. Format: functional. The conditions noted are these: route oral.
The test system of assay [6] is Rattus norvegicus. Description: Compound was evaluated for its antiinflammatory activity in the cotton pellet induced granuloma(CPG) in normal rats at the dose 200 mg/kg p.o. The class given is functional. The conditions noted are these: route oral. The gist of the method: (§3)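 Male Wistar rats (150–180 g), 7 per group. Two sterile 50 mg cotton pellets were implanted subcutaneously in the interscapular region under ether. Oral dosing in 0.5% methocel (10 mL/kg) daily for 6 days, starting 6 h after surgery. Animals were killed 24 h after the last dose; pellets with granuloma were dried 24 h at 80 °C. Percent inhibition versus vehicle controls.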

Assay [7] concerns Rattus norvegicus. The assay can be described thus: Antiinflammatory activity was measured as the percentage inhibition of edema in carrageenan induced rat paw after peroral administration of 100 mg/kg of compound. The class given is functional. The conditions noted are these: route oral. An outline of the steps: (§4)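 Female Wistar rats (120–150 g), 10 per dose, dosed orally with an aqueous suspension in 0.5% methocel (10 mL/kg) 1 h before 0.05 mL of 1% carrageenin in saline was injected into the right hind paw aponeurosis. Paw volume was read plethysmographically at injection and 4 h later. Inhibition is given relative to vehicle controls. Screening dose 200 mg/kg; 100 mg/kg was tested when inhibition exceeded 30%. Student's t test.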
(In general: In the carrageenan paw model, swelling and tenderness develop within hours.)

The subject of assay [8] is Rattus norvegicus. The assay can be described thus: Antiinflammatory activity measured as the percentage inhibition of edema in carrageenan induced rat paw after peroral administration of 200 mg/kg of compound. Format: functional. The conditions noted are these: route oral. The gist of the method:
as §4

The species entered for assay [9] is Rattus norvegicus. The assay can be described thus: Compound was evaluated for its gastroulcerogenic effect with respect to treated and control groups. Treated and control groups are not statistically different when the index is <1; P<0.05. The class given is functional.
The species named for assay [10] is Rattus norvegicus. Description: Compound was evaluated for its analgesic activity by Randall-Selitto test in comparison with that of Aspirin. Format: functional. An outline of the steps:
as §1

The test system of assay [11] is Rattus norvegicus. The assay can be described thus: (§5) Compound was evaluated for its antiinflammatory activity by adjuvant-induced polyarthritis test in rats at a dosage of 200 mg/kg administered orally. The conditions noted are these: route oral. The class given is functional. The gist of the method: as §2
The subject of assay [12] is Rattus norvegicus. Description: Compound was evaluated for its antiinflammatory activity in the cotton pellet induced granuloma (CPG) in normal rats at the dose 200 mg/kg p.o. Format: functional. The conditions noted are these: route oral. An outline of the steps:
as §3

Assay [13] concerns Rattus norvegicus. The description is as §5. More on the design: unit not given beside the values. The conditions noted are these: route oral. Format: functional. An outline of the steps:
as §2

`COc1ccc2c(c1)c(CC(=O)O)c(C)n2C(=O)c1ccc(Cl)cc1` [INDOMETHACIN] had an Activity in the assay listed under Rattus norvegicus [1] of 34. Moreover, the Activity in the assay listed under Rattus norvegicus [2] is recorded as 15.4. For the same compound, the inhibition in vivo at 3 mg/kg in the assay with Rattus norvegicus [3] worked out at 41%. In the assay with Rattus norvegicus [4], the Arthritis scores is recorded as 65, the Inflammation units worked out at 82 and the “Mean volume of hind paws” value is 52. In the assay with Rattus norvegicus [5], this compound gave a Ulcerogenic index of 1.5.
With `Cn1c(-c2ccccc2)nc2c3ccccc3ccc21`, the Activity in the assay listed under Rattus norvegicus [1] is listed as 0.9; in the assay listed under Rattus norvegicus [2] it was 9.1. Further, the inhibition in vivo at 200 mg/kg with Rattus norvegicus [6] came to 24%; in the assay on Rattus norvegicus [8], 42%. In the assay on Rattus norvegicus [7], this compound displayed an inhibition in vivo at 100 mg/kg of 37%. The compound also had a Ulcerogenic index in the assay filed under Rattus norvegicus [9] of 0.33.
`COc1ccc(-c2nc3c4ccccc4ccc3n2C)cc1`: the Activity was found to be 1.2 in the assay filed under Rattus norvegicus [10] and 1 in the assay filed under Rattus norvegicus [2]. Moreover, the Arthritis scores in the assay with Rattus norvegicus [11] is 40. In the assay on Rattus norvegicus [11], the Inflammation units amounted to 46. Further, the inhibition in vivo at 200 mg/kg with Rattus norvegicus [12] is 40%; in the assay on Rattus norvegicus [8], 53%. Also, the inhibition in vivo at 100 mg/kg in the assay on Rattus norvegicus [7] stood at 41%. The “Mean volume of hind paws” value with Rattus norvegicus [13] came out at 33. Further, the Ulcerogenic index with Rattus norvegicus [5] came out at 0.31.
